The nature of data set [1]: Dissociation constant, pKa of the compound. Format: physicochemical.
Data set [2] can be described thus: Inhibition of abalone entrails type 8 recombinant sulfatase expressed in Escherichia coli by fast phase inactivation. The arrangement: species or system Haliotis corrugata.
A short description of data set [3]: Inhibition of Patella vulgata type 5 recombinant sulfatase expressed in Escherichia coli. The method in brief: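 Limpet sulfatase at pH 7 with 0–12.5 mM sulfamate; semi-logarithmic plots of residual activity over time, inactivation rates replotted against concentration to give Ki and kinact.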
Data set [4] is described as follows: Inhibition of Helix pomatia type H1 recombinant sulfatase expressed in Escherichia coli. The method in brief: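 Snail sulfatase incubated at pH 7 with 0–500 µM 3-nitrophenyl sulfamate; residual activity plotted semi-logarithmically against time, and pseudo-first-order rates replotted against inactivator concentration to fit Ki and kinact (E + I ⇌ E·I → E–P).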

In data set [5] the target is Arylsulfatase (Pseudomonas aeruginosa (strain ATCC 15692 / PAO1 / 1C / PRS 101 / LMG12228), UniProt P51691). As to the kind of experiment: Inhibition of Pseudomonas aeruginosa recombinant arylsulfatase A expressed in Escherichia coli.
Chain of Arylsulfatase (P51691 whole entry): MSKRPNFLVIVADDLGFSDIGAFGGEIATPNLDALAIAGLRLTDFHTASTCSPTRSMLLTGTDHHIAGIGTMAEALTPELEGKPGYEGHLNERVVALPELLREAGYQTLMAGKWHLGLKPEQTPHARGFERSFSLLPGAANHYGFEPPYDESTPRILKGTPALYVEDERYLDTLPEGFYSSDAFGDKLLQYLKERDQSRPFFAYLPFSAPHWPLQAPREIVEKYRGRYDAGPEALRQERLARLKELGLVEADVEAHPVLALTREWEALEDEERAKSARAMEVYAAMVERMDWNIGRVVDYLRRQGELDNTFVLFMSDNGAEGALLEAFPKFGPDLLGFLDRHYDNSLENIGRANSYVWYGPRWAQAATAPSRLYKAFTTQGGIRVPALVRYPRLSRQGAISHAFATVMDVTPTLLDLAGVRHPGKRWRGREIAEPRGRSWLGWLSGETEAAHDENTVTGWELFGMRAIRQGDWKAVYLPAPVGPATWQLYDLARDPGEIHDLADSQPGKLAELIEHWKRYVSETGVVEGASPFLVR
The nature of data set [6]: Inhibition of abalone entrails type 8 recombinant sulfatase expressed in Escherichia coli by slow phase inactivation. The arrangement: species or system Haliotis corrugata.
Data set [7] is described as follows: Chemical decomposition at pH 7 after 15 mins. Particulars: buffer.

For orientation: pKa means the negative logarithm of the acid dissociation constant. `O=[N+]([O-])c1ccc(OS(=O)(=O)O)cc1`: the pKa in data set [1] came out at 7.14.

Take `NS(=O)(=O)Oc1cccc([N+](=O)[O-])c1`: the Ki in data set [2] was 1600 µM; in data set [3], 980 µM; in data set [4], 35 µM; in data set [5], 0.13 µM; in data set [6], 5000 µM. In data set [7], this compound displayed a decomposed at 0.25 h of 4.2%.

(Values after ChEMBL document CHEMBL1154522, “Aryl sulfamates are broad spectrum inactivators of sulfatases: effects on sulfatases from various sources” (Bioorg Med Chem Lett, 2009).)
